In the library only some 2.7% were active in any assay of this set; here they are far more common.
RAM inhibit = yeast RAM network inhibition | S. cerevisiae dse1pr::URA3 reporter, 5-FOA growth OD615, 2 d; analog-sensitive cbk1-as2 kinase mutant strain | inhibition, % at 50 µM | 190,000 tested, 1.8% active | AID 868;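 active = inhibition above a set limit, 3 SD over mean compound inhibition, cut at about 8.4% in these data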;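 also: 0% = DMSO-only wells with no growth and 100% = 10 µM 1-NA-PP1 full growth; inhibition rescues growth on 5-FOA so higher OD means more RAM inhibition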
SDO1 yeast rescue = compounds rescuing growth of sdo1-depleted yeast, bone marrow failure model | S. cerevisiae sdo1-depleted JHY4D growth rescue, OD600 30 h; active compounds read high; pdr5 snq2 efflux-pump mutant strain | z-score at 10 µM | 140,000 tested, 0.21% active;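 active = z-score above 3 at both the 24 hr and the 30 hr optical density reads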;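 also: z-score against mean and SD of all compound wells on the same plate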
Yeast lifespan up = extends the lifespan of yeast | S. cerevisiae growth with nicotinamide, OD615; deaD strain in restrictive glucose medium | inhibition of the nicotinamide effect, % at 10 µM | 130,000 tested, 0.68% active;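 active = inhibition above a set limit, placed 3 SD over the median of all compounds, cut at about 26% in these data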;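 also: 0% = nicotinamide-treated wells and 100% = cells grown without nicotinamide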
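System: DeaD-strain S. cerevisiae / Buffer or medium: CSMM-D, restrictive glucose (dextrose) synthetic minimal medium / Probe or stimulus: nicotinamide, 1.5 mM, co-present with compound / Compound: one concentration, 10 µM, DMSO 0.25% / Incubation: 48 h compound exposure at 30 °C, humidified / Technique: optical density (absorbance) at 615 nm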
BB579 growth dn = reduces growth of yeast BB579 in restrictive medium. S. cerevisiae BB579 growth, OD615, 48 h. inhibition, % at 10 µM. 140,000 tested, 0.51% active. AID 804;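 active = inhibition above a set limit, 3 SD over the mean compound inhibition, cut at about 44% in these data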
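Test system: DeaD yeast strain BB579 / Buffer or medium: restrictive glucose-based CSMM-D medium / Doses: single 10 µM dose / Schedule: 4 h cell preincubation, 48 h compound exposure, 30 °C humidified / Technique: culture absorbance at 615 nm / Controls: amphotericin B positive control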
RAM efflux-def = RAM network inhibitors in efflux-deficient yeast; shares compounds with RAM inhibit; S. cerevisiae efflux-deficient reporter strain, 5-FOA growth OD615, 2 days; max inhibition, %; 1,200 tested, under 10 active; AID 1305; call rule not given here;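 also: plate controls were vehicle for no effect and reference inhibitor for full effect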
Starred values were filed as active, the others as inactive; nt = no result given; [ ] = dose if it differs, or a comment.

SMILES | RAM inhibit | SDO1 yeast rescue | Yeast lifespan up | BB579 growth dn | RAM efflux-def
COc1ccc(-c2ccc(SCC(=O)NCc3ccc4c(c3)OCO4)nn2)cc1OC | 12* | nt | nt | nt | 6
CCOC(=O)C1=NN(c2ccccc2C)C2=NC(C)=C(C(=O)OC)C(c3cccc(OC)c3)N12 (stereo not drawn) | 23* | -0.86 | 9 | -27 | 3
O=C(Nc1cccc(C(F)(F)F)c1)C1CCCCC1 | 22* | 0.48 | -10 | -37 | 0
CC(=O)Nc1ccc(S(=O)(=O)Nc2nc3ccccc3nc2-n2ccc(=NC(=O)c3ccc(F)cc3)cc2)cc1 | 12* | nt | nt | nt | 2
S=C(NCCC(c1ccccc1)c1ccccc1)Nc1cccc(Cl)c1 | 14* | -0.66 | 1 | 40 | 5
CCc1ccc(C(=O)COC(=O)C(Cc2ccccc2)NC(=O)c2ccc(Cl)cc2)cc1 (stereo not drawn) | 17* | -0.37 | -18 | -59 | 3
Cc1ccc(NS(=O)(=O)c2ccc(C3CCCCC3)cc2)cc1 | 14* | -1.8 | 3 | -39 | 5
CC1=CC2=NC(=O)/C(=C\c3cccn3CCOc3cc(C)cc(C)c3)C(=N)N2O1 | 6 | -0.57 | 6 | -11 | nt
Fc1ccc(CSc2nnc(Cc3sc(-c4ccccc4)nc3-c3ccccc3)o2)cc1 | 22* | 0.48 | 13 | -71 | 2
C=CCn1c(C)cc(C(=O)COC(=O)/C=C/c2ccc(OC)cc2)c1C | 8 | nt | nt | nt | nt
C=CCNC(=O)/C(C#N)=C/c1ccc(OS(=O)(=O)c2ccc(C)cc2)c(OC)c1 | 15* | -1.6 | 24 | -26 | 2
C=CCSc1nc2ccccc2c2nc(-c3ccccc3)nn12 | 13* | 0.65 | -7 | -10 | 2
O=C(COc1ccc(Cl)cc1)NCc1nnc(SCC(=O)N2CCCC2)o1 | 0 | nt | nt | nt | nt
O=C(CCCCCN1C(=O)c2cccc3cccc(c23)C1=O)NCCO | 0 | nt | nt | nt | nt
C=CCc1cccc(/C=N/NC(=O)C(C)Nc2ccc(C)cc2)c1O (stereo not drawn) | 16* | -1.5 | 1 | 7 | 1
CC12CN(C(=S)Nc3ccccc3)CC(C)(CN(C(=S)Nc3ccccc3)C1)C2=O | 1 | nt | nt | nt | nt
Cc1ccc(-n2cc(S(=O)(=O)c3ccc(C)cc3)[nH]c2=O)cc1 | 5 | nt | nt | nt | nt
CCn1c(=O)c2cc(C(=O)NCCN3CCOCC3)sc2c2ccccc21 | -1 | 1.9 | -10 | 6 | nt
O=C(/C=C/NNC(=O)c1ccccc1)c1ccc([N+](=O)[O-])cc1 | 0 | nt | nt | nt | nt
CCCCCCCC[n+]1cccc(C(=O)N(CC)CC)c1 | 1 | 1.7 | 3 | -24 | nt
Cc1ccc(-c2noc(CSc3nnc(CCc4ccccc4)n3-c3ccccc3)n2)cc1 | 14* | -1.3 | 8 | -25 | 2
Oc1ccc(CN2CCN(Cc3ccccc3)CC2)c2cccnc12 | 3 | 0.18[11.4 µM] | -16 | -20 | nt
CCSC1=N/C(=C\c2ccc3c(c2)OCO3)C(=O)S1 | 15* | -0.74 | -5 | -30 | 6
O=C(O)c1cccc(NC(=O)c2ccc3c(c2)C(=O)N(CC2CCCO2)C3=O)c1 (stereo not drawn) | 6 | 0.91 | -4 | -32 | nt
O=C(C1CC1)N1CCc2cc(S(=O)(=O)NCCC3=CCCCC3)ccc21 | 11* | -0.83 | -4 | -47 | 2
SMILES | RAM inhibit | SDO1 yeast rescue | Yeast lifespan up | BB579 growth dn | RAM efflux-def
CCN1CCN(C(=O)c2ccccc2NS(=O)(=O)c2ccc(Cl)cc2)CC1 | 1 | nt | nt | nt | nt
Cn1nc(C(F)(F)F)c(/C=N/OC(=O)c2ccccc2)c1SCc1ccc(Cl)cc1 | 12* | -0.27 | -4 | -42 | 4
CCOc1ccccc1NC(=O)CCNC(=O)c1ccc(Cl)cc1 | 2 | nt | nt | nt | nt
Cc1ccccc1NC(=O)c1snc2c(=O)[nH]cnc12 | -1 | nt | nt | nt | nt
CCN1C(=O)c2cccc3c(Cl)ccc(c23)C1=O | 2 | nt | nt | nt | nt
CCCCCCCCNC(=O)c1cccnc1SCC(=O)Nc1ccccc1OC | 12* | -1.1 | -4 | -18 | 1
COCCNc1nnnc2c1sc1nc(N3CCOCC3)c3c(c12)CCCC3 | 5 | nt | nt | nt | nt
CCc1ccccc1NC(=O)/C(C#N)=C\c1ccc(Sc2ccccc2)o1 | 4 | -0.26 | -4 | -3 | nt
CC(CCc1ccccc1)NC(=O)C(=O)N1CCOCC1 (stereo not drawn) | 2 | nt | nt | nt | nt
CCOc1ccc(C(=O)NCC(c2cccs2)N(C)C)cc1OCC (stereo not drawn) | 2 | 0.83 | -1 | 9 | nt
CCCc1ccc(OCC(=O)Nc2cc(S(=O)(=O)CC)ccc2O)cc1 | 5 | nt | nt | nt | nt
COc1cccc(-c2nc(=S)c3c(n2Cc2ccco2)CCCC3)c1 | 14* | -0.41 | 15 | -16 | 2
CC(=O)N1C(C)(C)CC(=NOC(=O)c2ccc(C)cc2)CC1(C)C | -1 | nt | nt | nt | nt
COc1ccc(C(=O)CSc2nnc(CN3CCCCC3)n2-c2ccc(Cl)cc2)cc1OC | 1 | -0.33 | 3 | -45 | nt
O=C1c2ccccc2C(=O)N1CCCCN(C(=O)c1ccc(Cl)s1)c1ccc(Cl)cc1 | 12* | -0.33 | 13 | -34 | 4
COc1ccc(CCNC(=O)c2ccc(C)s2)cc1OC | 0 | nt | nt | nt | nt
Cc1ccc(C(=O)CSc2nnc(COc3cc(C)cc(C)c3)o2)cc1 | 12* | -0.57 | 5 | -21 | 1
Cn1nc(C(F)(F)F)c(/C=N/OC(=O)c2ccccc2Cl)c1SCc1ccccc1Cl | 12* | 0.43 | 7 | -30 | 3
CCOCCOC(=O)C(C)Oc1ccc(Oc2nc(Cl)ccc2Cl)cc1 (stereo not drawn) | 13* | nt | nt | nt | 2
O=C(OCc1cncs1)c1cccs1 | 1 | nt | nt | nt | nt
COc1ccccc1-n1cnc2c(c1=O)c1nc3ccccc3nc1n2-c1ccc(C)cc1 | 11* | -0.37 | 3 | -46 | 3
CCOC(=O)c1sc(-c2ccccc2)cc1NC(=O)c1ccc(S(=O)(=O)N(CCOC)CCOC)cc1 | 18* | 0.83 | 9 | -31 | 3
O=C(CSc1nnnn1-c1ccc(F)cc1)NCc1cccs1 | 0 | nt | nt | nt | nt
CCOc1ccc(N(CC(=O)NC(C(C)C)C(C)C)S(=O)(=O)c2ccc(OC)c(OC)c2)cc1 | 0 | nt | nt | nt | nt
COc1ccc(CNc2oc(Cc3cccc4ccccc34)nc2C#N)cc1 | 13* | -0.1 | -1 | -26 | 3
O=C(COC(=O)c1ccccc1)NCc1ccco1 | 1 | -0.5 | -12 | -7 | nt

Bioassay records: PubChem BioAssay, several laboratories
